Source: ChEMBL document CHEMBL1142671, “Chiral DNA gyrase inhibitors. 3. Probing the chiral preference of the active site of DNA gyrase. Synthesis of 10-fluoro-6-methyl-6,7-dihydro-9-piperazinyl- 2H-benzo[a]quinolizin-20-one-3-carboxylic acid analogues” (J Med Chem, 2005)
Converted amounts (≈) assume the structure as drawn.

Columns and labels:
Staphylococcus aureus = experiment: In vitro minimum inhibitory concentration against Staphylococcus aureus ATCC 6538P was determined; type: functional
Method in brief: (§1)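 Two-fold agar dilution series; MIC taken as the average of triplicate runs. Tested against intact Gram-positive and Gram-negative bacteria.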

DNA gyrase = DNA gyrase (Escherichia coli, UniProt P0AES4+P0AES6); experiment: In vitro inhibitory concentration against DNA gyrase from Escherichia coli H560; type: protein-complex assay
Method in brief: (§2)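 Purified DNA gyrase, isolated from Escherichia coli H560 or Micrococcus luteus; IC50 in µg/mL, averaged over triplicate runs.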

Escherichia coli [1] = experiment: In vitro minimum inhibitory concentration against Escherichia coli Juhl was determined; type: functional; method in brief: as §1
Pseudomonas aeruginosa = experiment: In vitro minimum inhibitory concentration against Pseudomonas aeruginosa was determined; type: functional; method in brief: as §1
Escherichia coli [2] = experiment: In vitro minimum inhibitory concentration against Escherichia coli KNK 437 was determined; type: functional; method in brief: as §1
[3] = In vitro minimum inhibitory concentration against […] faecium ATCC 8043 was determined; type: functional; method in brief: as §1
Escherichia coli [4] = experiment: In vitro minimum inhibitory concentration against Escherichia coli H560 was determined; type: functional; method in brief: as §1
Escherichia coli [5] = experiment: In vitro minimum inhibitory concentration against Escherichia coli SS was determined; type: functional; method in brief: as §1
Micrococcus luteus = experiment: In vitro minimum inhibitory concentration against Micrococcus luteus 9341 was determined; type: functional; method in brief: as §1
Nucleic Acid = experiment: In vitro inhibitory concentration against DNA gyrase from Micrococcus luteus […]; type: nucleic-acid assay; method in brief: as §2

CC1Cc2cc(N3CCNCC3)c(F)cc2-c2cc(=O)c(C(=O)O)cn21 (stereo not given)
MIC (Staphylococcus aureus): 25 µg/mL (≈ 70 µM)
IC50 (DNA gyrase): 83.9 µM
MIC (Escherichia coli [1]): 50 µg/mL (≈ 140 µM)
MIC (Pseudomonas aeruginosa): 50 µg/mL (≈ 140 µM)
MIC (Escherichia coli [2]): 0.2 µg/mL (≈ 0.56 µM)

C[C@@H]1Cc2ccccc2-c2cc(=O)c(C(=O)O)cn21
MIC [3]: > 100 µg/mL
MIC (Escherichia coli [4]): 50 µg/mL (≈ 196 µM)
MIC (Escherichia coli [5]): 6.25 µg/mL (≈ 24.5 µM)
MIC (Staphylococcus aureus): 25 µg/mL (≈ 97.9 µM)
MIC (Micrococcus luteus): 100 µg/mL (≈ 392 µM)
IC50 (DNA gyrase): 125 µM
MIC (Escherichia coli [1]): 25 µg/mL (≈ 97.9 µM)
MIC (Pseudomonas aeruginosa): 100 µg/mL (≈ 392 µM)
MIC (Escherichia coli [2]): > 100 µg/mL
IC50 (Nucleic Acid): > 250 µg/mL

O=C(O)c1cn(C2CC2)c2cc(N3CCNCC3)c(F)cc2c1=O [CIPROFLOXACIN]
MIC [3]: 0.78 µg/mL (≈ 2.35 µM)
MIC (Escherichia coli [5]): 0.005 µg/mL (≈ 0.0151 µM)
MIC (Staphylococcus aureus): 0.2 µg/mL (≈ 0.604 µM)
MIC (Micrococcus luteus): 1.56 µg/mL (≈ 4.71 µM)
MIC (Pseudomonas aeruginosa): 0.05 µg/mL (≈ 0.151 µM)

C[C@H]1Cc2ccccc2-c2cc(=O)c(C(=O)O)cn21
MIC [3]: > 100 µg/mL
MIC (Escherichia coli [4]): 25 µg/mL (≈ 97.9 µM)
MIC (Escherichia coli [5]): 1.56 µg/mL (≈ 6.11 µM)
MIC (Staphylococcus aureus): 50 µg/mL (≈ 196 µM)
MIC (Micrococcus luteus): > 100 µg/mL
IC50 (DNA gyrase): 78.3 µM
MIC (Escherichia coli [1]): 25 µg/mL (≈ 97.9 µM)
MIC (Pseudomonas aeruginosa): 50 µg/mL (≈ 196 µM)
MIC (Escherichia coli [2]): > 100 µg/mL
IC50 (Nucleic Acid): > 250 µg/mL
